DNMT1 block = inhibitors of human DNMT1; P26358; DNMT1 molecular beacon, Hinp1I cleavage, fluorescence; inhibition (reported as % activation of signal), % at 10 µM; 0.83% of 360,000 active; in the data active means inhibition above about 50%
LMPTP block = LMPTP (human) inhibition; recombinant LMPTP-A, OMFP fluorogenic substrate, fluorescence intensity; inhibition, % at 20 µM; 0.22% of 360,000 active; AID 651560;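 active means compounds that cut the enzyme signal by at least half of the control window in the single-dose screen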
Target sequence (P24666 whole entry, looked up): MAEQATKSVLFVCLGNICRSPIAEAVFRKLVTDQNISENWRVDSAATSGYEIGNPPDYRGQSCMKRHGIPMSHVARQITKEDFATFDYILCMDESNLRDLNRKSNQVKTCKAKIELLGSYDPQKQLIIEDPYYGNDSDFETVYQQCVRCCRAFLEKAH
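Assay system: LMPTP-A phosphatase enzyme | Input: 0.625 nM enzyme | Also added: Fluorogenic phosphatase substrate OMFP at 400 µM final | Compound dosing: One test concentration per compound, 20 µM, with 3% DMSO overall | Schedule: 50 min enzyme reaction at room temperature, protected from light | Signal: Fluorescence intensity | Benchmarks: no-enzyme and uninhibited controls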
Scp1 inh = inhibitors of human Scp-1 phosphatase. Q9GZU7. Recombinant Scp1, phosphopeptide, malachite green phosphate absorbance. inhibition, % at 20 µM. 0.88% of 340,000 active. AID 493091;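 active means inhibition above about 50% at 20 µM, limit read from the data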
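Test system: SCP-1 phosphatase catalytic domain, residues 76-261 | Compound dosing: One concentration, 20 µM, with 1.0% DMSO | Schedule: 45 min room-temperature reaction, 5 min colour, 30 min stabiliser | Detection: Absorbance at 630 nm | Read-out basis: % inhibition of SCP-1 phosphate liberation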
STEP block = inhibitors of human striatal-enriched phosphatase STEP | recombinant STEP, OMFP fluorogenic substrate, fluorescence | inhibition, % at 20 µM | P54829 | 0.25% of 360,000 active;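 active means inhibition at 20 µM, scaled per plate between control wells, above about 37%, limit read from the data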
Target sequence (P54829 whole entry, looked up): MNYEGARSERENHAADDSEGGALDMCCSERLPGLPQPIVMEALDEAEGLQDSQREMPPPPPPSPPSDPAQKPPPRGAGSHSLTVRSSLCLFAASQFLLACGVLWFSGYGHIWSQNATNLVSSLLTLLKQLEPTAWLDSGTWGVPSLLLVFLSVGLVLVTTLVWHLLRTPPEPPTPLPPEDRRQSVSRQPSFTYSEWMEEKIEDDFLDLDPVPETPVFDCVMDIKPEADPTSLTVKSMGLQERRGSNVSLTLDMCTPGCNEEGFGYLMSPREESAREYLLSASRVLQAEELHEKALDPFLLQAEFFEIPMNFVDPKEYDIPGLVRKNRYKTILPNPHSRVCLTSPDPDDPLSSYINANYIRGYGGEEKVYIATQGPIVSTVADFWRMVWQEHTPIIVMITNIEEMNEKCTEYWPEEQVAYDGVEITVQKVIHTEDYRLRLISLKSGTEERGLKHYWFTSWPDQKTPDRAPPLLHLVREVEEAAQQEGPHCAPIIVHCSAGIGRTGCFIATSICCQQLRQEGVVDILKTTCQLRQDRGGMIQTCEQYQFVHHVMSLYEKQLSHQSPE
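Also added – OMFP at 25 µM · Test system – STEP tyrosine phosphatase · Technique – FITC-channel fluorescence of OMFP product · Schedule – 20 min at room temperature, dark · Evaluation – control-normalized % inhibition with plate pattern correction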
SUMO1-SIM PPI = modulators of human SUMO1-mediated protein-protein interactions; P63165; SUMO1 binding to a labelled peptide, TR-FRET, 1 h; inhibition, % at 20 µM; 0.33% of 360,000 active; in the data active means inhibition above about 37%
HKDC1 inhibitor = blocks human hexokinase HKDC1 activity; recombinant HKDC1, G6PDH/diaphorase resazurin coupled fluorescence; inhibition, % at 20 µM; 0.16% of 340,000 active;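 active means inhibition above about 35% when tested at 20 µM, limit read from the data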
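Test system: recombinant HKDC1 (HK5) hexokinase enzyme, produced in-house / Doses: 20 µM test compound, 1% DMSO / Timing: 90 min, room temperature / Detection: G6PDH/diaphorase-coupled fluorescence, 1 mM NADP, 100 µM resazurin, 525/613 nm / Control set: DMSO wells with and without enzyme mix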
HKDC1 act conf2 = HKDC1 (human) activation, single-dose confirmed. shares compounds with HKDC1 inhibitor. recombinant HKDC1, G6PDH/diaphorase resazurin fluorescence; active compounds read low. inhibition, % at 20 µM. 14% of 740 active;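 active means inhibition at or below a set negative limit, negative inhibition meaning the enzyme was activated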
Numbers stand for hits. Only some compounds are listed: those with a hit (about 1.8% of all), similar ones and a draw of the others.

Results for O=c1oc2cc(OCc3ccc([N+](=O)[O-])cc3)ccc2c2c1CCCC2 ?
DNMT1 block: inactive; LMPTP block: inactive; Scp1 inh: inactive; STEP block: inactive; SUMO1-SIM PPI: inactive; HKDC1 inhibitor: inactive

Results for Cc1ccc(SC2=C(N(C)C)C(=O)c3ccccc3C2=O)cc1 ?
DNMT1 block: inactive; LMPTP block: inactive; Scp1 inh: inactive; STEP block: inactive; SUMO1-SIM PPI: inactive; HKDC1 inhibitor: 57; HKDC1 act conf2: inactive

How did CCc1ccc(C2=NNC(=Nc3cccc(S(=O)(=O)N(C)C)c3)SC2)cc1 do in these assays?
DNMT1 block: inactive; LMPTP block: inactive; Scp1 inh: inactive; STEP block: inactive; SUMO1-SIM PPI: inactive; HKDC1 inhibitor: inactive; HKDC1 act conf2: -141

Results for COc1ccc(S(=O)(=O)Nc2cc(SCC(=O)O)c(O)c3ccccc23)cc1 ?
DNMT1 block: inactive; LMPTP block: inactive; Scp1 inh: inactive; STEP block: inactive; SUMO1-SIM PPI: inactive; HKDC1 inhibitor: 57; HKDC1 act conf2: inactive

How did Cc1ccc(-n2c3nc(=O)[nH]c(=O)c-3cc3cc([N+](=O)[O-])ccc32)cc1 do in these assays?
DNMT1 block: inactive; LMPTP block: inactive; Scp1 inh: inactive; STEP block: inactive; SUMO1-SIM PPI: inactive; HKDC1 inhibitor: 49; HKDC1 act conf2: inactive

Results for N#CC(C#N)=C1SC(=Nc2ccccc2)C(=Nc2ccccc2)N1c1ccccc1 ?
DNMT1 block: inactive; LMPTP block: inactive; Scp1 inh: inactive; STEP block: inactive; SUMO1-SIM PPI: inactive; HKDC1 inhibitor: inactive; HKDC1 act conf2: inactive

How did CC12CCC(C(=O)N/N=C/c3ccc(O)cc3O)(OC1=O)C2(C)C (stereo not drawn) do in these assays?
DNMT1 block: inactive; LMPTP block: inactive; Scp1 inh: inactive; STEP block: inactive; SUMO1-SIM PPI: inactive; HKDC1 inhibitor: inactive; HKDC1 act conf2: -35

How did Cc1cc(C)c(S(=O)(=O)Nc2cc(SCC(=O)O)c(O)c3ccccc23)cc1C do in these assays?
Scp1 inh: inactive; HKDC1 inhibitor: 54; HKDC1 act conf2: inactive

What do the screens show for `COc1cc(OC)cc(C(=O)NC(=S)NNC(=O)c2cnccn2)c1`?
DNMT1 block: inactive; LMPTP block: inactive; Scp1 inh: inactive; STEP block: inactive; SUMO1-SIM PPI: inactive; HKDC1 inhibitor: inactive; HKDC1 act conf2: -40

Results for Cn1c(=O)c2[nH]c(Nc3ccccc3)nc2n(C)c1=O ?
DNMT1 block: inactive; LMPTP block: inactive; Scp1 inh: inactive; STEP block: inactive; SUMO1-SIM PPI: inactive; HKDC1 inhibitor: inactive

Results for CN1CCN(c2cc(N3CCN(C(=O)c4ccco4)CC3)c3c4c(onc24)-c2ccccc2C3=O)CC1 ?
DNMT1 block: inactive; LMPTP block: inactive; Scp1 inh: inactive; STEP block: inactive; SUMO1-SIM PPI: inactive; HKDC1 inhibitor: inactive

How did COc1ccc(CN2C=C3C(=O)C(C)(OC(=O)C4CCCC4)C(=O)C=C3C=C2c2ccsc2)cc1 (stereo not drawn) do in these assays?
DNMT1 block: inactive; LMPTP block: inactive; Scp1 inh: inactive; STEP block: inactive; SUMO1-SIM PPI: inactive; HKDC1 inhibitor: 35; HKDC1 act conf2: inactive

How did CCCC(=O)NC1=C(Cl)C(=O)c2ccccc2C1=O do in these assays?
DNMT1 block: inactive; LMPTP block: inactive; Scp1 inh: inactive; STEP block: inactive; SUMO1-SIM PPI: inactive; HKDC1 inhibitor: 60; HKDC1 act conf2: inactive

Results for CCCCn1c(N)c(N(CCC(C)C)C(=O)CCN2C(=O)C3CC=CCC3C2=O)c(=O)[nH]c1=O (stereo not drawn) ?
DNMT1 block: inactive; LMPTP block: inactive; Scp1 inh: inactive; STEP block: inactive; SUMO1-SIM PPI: inactive; HKDC1 inhibitor: inactive

How did Cc1c(C(=O)Nc2cccnc2Cl)oc2ccccc12 do in these assays?
DNMT1 block: inactive; LMPTP block: inactive; Scp1 inh: inactive; STEP block: inactive; SUMO1-SIM PPI: inactive; HKDC1 inhibitor: inactive

What do the screens show for `CC(NC(=O)c1sc2cc([N+](=O)[O-])ccc2c1Cl)C(C)(C)C` (stereo not drawn)?
DNMT1 block: inactive; LMPTP block: inactive; Scp1 inh: inactive; STEP block: inactive; SUMO1-SIM PPI: inactive; HKDC1 inhibitor: inactive; HKDC1 act conf2: -39

How did CC1Cc2c([nH]c(=O)n(-c3ccccc3)c2=O)O1 (stereo not drawn) do in these assays?
DNMT1 block: inactive; LMPTP block: inactive; Scp1 inh: inactive; STEP block: inactive; SUMO1-SIM PPI: inactive; HKDC1 inhibitor: inactive

How did COc1ccc(/C=C/C(=O)c2ccc([N+](=O)[O-])o2)cc1OC do in these assays?
Scp1 inh: inactive; HKDC1 inhibitor: inactive; HKDC1 act conf2: inactive

How did O=S(=O)(Nc1ccc(O)c2ccccc12)c1cccs1 do in these assays?
DNMT1 block: inactive; LMPTP block: inactive; Scp1 inh: inactive; STEP block: inactive; SUMO1-SIM PPI: inactive; HKDC1 inhibitor: 51; HKDC1 act conf2: inactive

What do the screens show for `COc1ccc(-c2cc(N)n(CCC#N)n2)c(OC)c1`?
DNMT1 block: inactive; LMPTP block: inactive; Scp1 inh: inactive; STEP block: inactive; SUMO1-SIM PPI: inactive; HKDC1 inhibitor: 40; HKDC1 act conf2: inactive

What do the screens show for `Fc1ccc(N2C(=S)SC(=Nc3ccccc3)C2=Nc2ccccc2)cc1`?
DNMT1 block: inactive; LMPTP block: inactive; Scp1 inh: inactive; STEP block: inactive; SUMO1-SIM PPI: inactive; HKDC1 inhibitor: inactive; HKDC1 act conf2: inactive

How did O=C(CCNC(=O)c1ccc([N+](=O)[O-])cc1)NCCC1=CCCCC1 do in these assays?
DNMT1 block: inactive; LMPTP block: inactive; Scp1 inh: inactive; STEP block: inactive; SUMO1-SIM PPI: inactive; HKDC1 inhibitor: 35; HKDC1 act conf2: inactive

Results for c1ccc(CN2CCC(CNc3ncnc4ccccc34)C2)cc1 (stereo not drawn) ?
DNMT1 block: inactive; LMPTP block: inactive; Scp1 inh: inactive; STEP block: inactive; SUMO1-SIM PPI: inactive; HKDC1 inhibitor: inactive

What do the screens show for `Cc1cn(CC(=O)NCCCn2ccnc2)c(=O)[nH]c1=O`?
DNMT1 block: inactive; LMPTP block: inactive; Scp1 inh: inactive; STEP block: inactive; SUMO1-SIM PPI: inactive; HKDC1 inhibitor: inactive

Results for CCc1nn2c(=O)cc(COc3ccc(NC(=O)c4ccco4)cc3)nc2s1 ?
DNMT1 block: inactive; LMPTP block: inactive; Scp1 inh: inactive; STEP block: inactive; SUMO1-SIM PPI: inactive; HKDC1 inhibitor: inactive

How did Cc1cccc(N=C2NN=C(c3ccc4c(c3)OCCO4)CS2)c1 do in these assays?
DNMT1 block: inactive; LMPTP block: inactive; Scp1 inh: inactive; STEP block: inactive; SUMO1-SIM PPI: inactive; HKDC1 inhibitor: inactive; HKDC1 act conf2: inactive

Results for c1ccc2c(-c3nc4ccccc4[nH]3)cccc2c1 ?
DNMT1 block: inactive; LMPTP block: inactive; STEP block: inactive; SUMO1-SIM PPI: inactive

Screening results: PubChem BioAssay, Sanford-Burnham Center for Chemical Genomics
